Assay [1] deals with SH-SY5Y. Description: Neuroprotective activity in human SH-SY5Y cells assessed as inhibition Abeta25-35-induced reduction of cell viability at 1 uM compound pretreated for 2 hrs before induction cell viability measured after 24 hrs (reference value: 69.77%). The assay is classed as functional.
In assay [2] the test system is SH-SY5Y. Description: Neuroprotective activity in human SH-SY5Y cells assessed as inhibition Abeta25-35-induced reduction of cell viability at 10 uM compound pretreated for 2 hrs before induction cell viability measured after 24 hrs (reference value: 69.77%). In kind it is functional.
For assay [3], the system named is SH-SY5Y. Description: Neuroprotective activity in human SH-SY5Y cells assessed as inhibition OGD-induced injuries measured as cell viability at 10 uM measured after 24 hrs. In kind it is functional. The gist of the method:
(§1)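 Oxygen-glucose deprivation (OGD) injury was applied to human SH-SY5Y cells, with compounds at 1 μM or higher. Cell viability, or its increase, was compared with control and with OGD-only wells. Data are mean ± SD, n = 3-6.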

In assay [4] the test system is SH-SY5Y. Description: Neuroprotective activity in human SH-SY5Y cells assessed as inhibition H2O2-induced damage measured as cell viability at 100 uM measured after 24 hrs. In kind it is functional. The gist of the method:
(§2)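 Human SH-SY5Y cells were subjected to H2O2-induced damage, with compounds at 1 or 10 μM and L-NAC at 100 μM as the positive control. Cell viability was compared with control and with H2O2-only wells. Data are mean ± SD, n = 3-6.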

The subject of assay [5] is SH-SY5Y. In words: Neuroprotective activity in human SH-SY5Y cells assessed as inhibition H2O2-induced damage measured as cell viability at 10 uM measured after 24 hrs. In kind it is functional. The gist of the method:
as §2

Assay [6] deals with SH-SY5Y. In words: Neuroprotective activity in human SH-SY5Y cells assessed as inhibition H2O2-induced damage measured as cell viability at 1 uM measured after 24 hrs. The assay is classed as functional, cell-based. In short, it runs like this:
as §2

The subject of assay [7] is SH-SY5Y. In words: Neuroprotective activity in human SH-SY5Y cells assessed as inhibition Abeta25-35-induced reduction of cell viability at 10 uM after 24 hrs by SRB assay. The assay is classed as functional.
For assay [8], the system named is SH-SY5Y. Description: Neuroprotective activity in human SH-SY5Y cells assessed as inhibition OGD-induced injuries measured as cell viability at 1 uM measured after 24 hrs. In kind it is functional. The gist of the method: as §1
Another assay deals with A549. In words: Cytotoxicity against human A549 cells by MTT assay. The assay is classed as functional. In short, it runs like this:
(§3)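 Cells were exposed to compound at 10 μM, and cytotoxicity was expressed as percent inhibition of growth.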

The nature of assay [9]: Cytotoxicity against human HL60 cells by MTT assay. In kind it is functional, HL-60. In short, it runs like this:
as §3
For orientation: Formazan colour is commonly taken as a measure of viable cells.

For assay [10], the system named is SH-SY5Y. Description: Neuroprotective activity in human SH-SY5Y cells assessed as inhibition OGD-induced injuries measured as increase in cell viability at 1 uM measured after 24 hrs. The assay is classed as functional. In short, it runs like this:
as §1

Calls of active or inactive are those of the source. No cut-off for these calls is given here.

With `N#Cc1ccc(-c2ccc(-c3noc(Cc4c[nH]c5ccccc45)n3)o2)cc1`, the outcome in the assay on SH-SY5Y [1] was inactive. The Activity with SH-SY5Y [2] is listed as 93.3%.

As for `CC(C)(C)c1ccc(-c2ccc(-c3noc(Cc4c[nH]c5ccccc45)n3)o2)cc1`, the outcome in the assay with SH-SY5Y [1] was inactive. Besides, in the assay on SH-SY5Y [2], the Activity is reported as 92.1%.

`Nc1ccc(-c2cccc(-c3noc(Cc4c[nH]c5ccccc45)n3)c2)cc1`: the result with SH-SY5Y [1] and in the assay on SH-SY5Y [3] was inactive. Moreover, the Activity with SH-SY5Y [2] was determined as 106%.

As to `CC(=O)N[C@@H](CS)C(=O)O` [ACETYLCYSTEINE], in the assay with SH-SY5Y [4], the Activity is recorded as 89.2%.

With `Fc1ccc(-c2ccc(-c3noc(Cc4c[nH]c5ccccc45)n3)o2)cc1`, in the assay with SH-SY5Y [1], the outcome was inactive. The Activity with SH-SY5Y [2] is recorded as 84.8%.

On to `Cc1cccc(-c2ccc(-c3noc(Cc4c[nH]c5ccccc45)n3)o2)c1`, for which the outcome with SH-SY5Y [1] and with SH-SY5Y [2] was inactive.

In the case of `CN(C)c1ccc(-c2ccc(-c3noc(Cc4c[nH]c5ccccc45)n3)o2)cc1`, the result with SH-SY5Y [1], in the assay on SH-SY5Y [6] and in the assay on SH-SY5Y [2] was inactive. Also, the Activity with SH-SY5Y [5] turned out to be 98%.

Regarding `CCCOc1ccc(-c2ccc(-c3noc(Cc4c[nH]c5ccccc45)n3)o2)cc1`, the Activity stood at 90% in the assay on SH-SY5Y [1]; 98% in the assay on SH-SY5Y [5]; 94% in the assay with SH-SY5Y [7]; 84.1% in the assay on SH-SY5Y [3]; 80.4% in the assay on SH-SY5Y [8]; 115.5% in the assay with SH-SY5Y [2]. Moreover, in the assay on SH-SY5Y [6], the result was inactive.

Turning to `c1ccc2c(Cc3nc(-c4ccc(-c5ccc(N6CCOCC6)cc5)o4)no3)c[nH]c2c1`, the result in the assay on SH-SY5Y [1] and in the assay on SH-SY5Y [2] was inactive.

Turning to `CC(C)c1ccc(-c2ccc(-c3noc(Cc4c[nH]c5ccccc45)n3)o2)cc1`, in the assay with SH-SY5Y [1], the outcome was inactive. Besides, in the assay with SH-SY5Y [2], the Activity is on record as 93.3%.

`CCc1ccc(-c2ccc(-c3noc(Cc4c[nH]c5ccccc45)n3)o2)cc1`: in the assay with SH-SY5Y [1], the outcome was inactive. Further, the Activity in the assay on SH-SY5Y [2] is 100%.

Regarding `COc1ccc(-c2ccc(-c3noc(Cc4c[nH]c5ccccc45)n3)o2)cc1`, the result in the assay on SH-SY5Y [1] and in the assay with SH-SY5Y [6] was inactive. The figures for the Activity in the assay on SH-SY5Y [5] and with SH-SY5Y [2] were 98% and 91.5%, respectively.

For the compound `c1ccc(-c2ccc(-c3noc(Cc4c[nH]c5ccccc45)n3)o2)cc1`, the result in the assay with SH-SY5Y [1] and in the assay on SH-SY5Y [2] was inactive.

Regarding `Nc1ncc(-c2ccc(-c3noc(Cc4c[nH]c5ccccc45)n3)o2)cn1`, the result in the assay with SH-SY5Y [1] and in the assay on SH-SY5Y [2] was inactive. Moreover, the “inhibition (INH)” value in the assay on A549 is 2%; in assay [9], 26%.

As for `Oc1ccc(-c2ccc(-c3noc(Cc4c[nH]c5ccccc45)n3)o2)cc1`, the outcome with SH-SY5Y [1] and in the assay on SH-SY5Y [2] was inactive.

Take `Cc1ccc(-c2ccc(-c3noc(Cc4c[nH]c5ccccc45)n3)o2)cc1`: the outcome with SH-SY5Y [1] was inactive. The Activity in the assay with SH-SY5Y [2] stood at 80.3%.

`CN1CCN(c2ccc(-c3ccc(-c4noc(Cc5c[nH]c6ccccc56)n4)o3)cc2)CC1`: the outcome in the assay on SH-SY5Y [1] and in the assay on SH-SY5Y [2] was inactive.

In the case of `Nc1ccc(-c2ccc(-c3noc(Cc4c[nH]c5ccccc45)n3)o2)cc1`, in the assay on SH-SY5Y [1], the result was inactive. The results for the Activity in the assay on SH-SY5Y [10] and in the assay on SH-SY5Y [2] were 18.96% and 92.4%, respectively. The “inhibition (INH)” value in the assay with A549 is listed as 2%; in assay [9], 26%.

Consider `OCc1ccc(-c2ccc(-c3noc(Cc4c[nH]c5ccccc45)n3)o2)cc1`, for which the outcome in the assay with SH-SY5Y [1] was inactive. For the same compound, in the assay on SH-SY5Y [2], the Activity is listed as 92.1%.

As to `Clc1ccc(-c2ccc(-c3noc(Cc4c[nH]c5ccccc45)n3)o2)cc1`, in the assay on SH-SY5Y [1], the outcome was inactive. Also, the Activity in the assay on SH-SY5Y [2] is recorded as 83.9%.

`Brc1ccc(-c2ccc(-c3noc(Cc4c[nH]c5ccccc45)n3)o2)cc1`: in the assay with SH-SY5Y [1], the result was inactive. Also, in the assay with SH-SY5Y [2], the Activity is 83.5%.

As for `CCCc1ccc(-c2ccc(-c3noc(Cc4c[nH]c5ccccc45)n3)o2)cc1`, the values for the Activity in the assay on SH-SY5Y [1], in the assay with SH-SY5Y [7] and in the assay with SH-SY5Y [2] were 89.7%, 96% and 114.2%, respectively.

As to `Nc1ccc(-c2ccc(-c3noc(Cc4c[nH]c5ccccc45)n3)s2)cc1`, the result in the assay on SH-SY5Y [1] and in the assay with SH-SY5Y [2] was inactive.

`O=C(O[C@@H]1Cc2c(O)cc(O)cc2O[C@@H]1c1cc(O)c(O)c(O)c1)c1cc(O)c(O)c(O)c1` [EPIGALOCATECHIN GALLATE]: the Activity with SH-SY5Y [2] was 96.2%.

Turning to `CCOc1ccc(-c2ccc(-c3noc(Cc4c[nH]c5ccccc45)n3)o2)cc1`, the outcome in the assay with SH-SY5Y [1] and in the assay with SH-SY5Y [6] was inactive. In addition, the Activity is 98% in the assay on SH-SY5Y [5], 76.2% in the assay with SH-SY5Y [3], 80.6% with SH-SY5Y [8] and 89.1% in the assay with SH-SY5Y [2].

Regarding `Cc1ccccc1-c1ccc(-c2noc(Cc3c[nH]c4ccccc34)n2)o1`, the result with SH-SY5Y [1] and in the assay with SH-SY5Y [2] was inactive.

The values above are taken from ChEMBL document CHEMBL3351263, “Synthesis and biological evaluation of novel marine-derived indole-based 1,2,4-oxadiazoles derivatives as multifunctional neuroprotective agents” (2015).
